The values that follow come from ChEMBL document CHEMBL1148693, “Expeditious and convenient synthesis of pregnanes and its glycosides as potential anti-dyslipidemic and anti-oxidant agents” (2007).

Holding throughout (assay type): functional
The nature of assay [1]: Superoxide radical scavenging activity assessed by measuring formazone produced at 400 ug/kg. The settings on record: in the assay text read “400 ug/ml” for “400 ug/kg”. In a few lines: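 Superoxide generated enzymatically with xanthine ([…]), xanthine oxidase (0.04 U) and nitroblue tetrazolium, in 100 mM phosphate buffer, pH 8.2. Samples were sonicated in buffer and added at […], 37 °C for 30 min. Stopped with 0.5 mL glacial acetic acid; formazan read at 560 nm. Percent inhibition from ε 7.2×10³ M⁻¹cm⁻¹.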

Assay [2] in a line: Hydroxy radical scavenging activity assessed by measuring malondialdehyde produced at 400 ug/kg by thiobarbituric acid method. The settings on record: in the assay text read “400 ug/ml” for “400 ug/kg”. In a few lines: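 Non-enzymic hydroxyl-radical generation: deoxyribose 2.8 mM, FeSO4 2 mM, sodium ascorbate 2.0 mM and H2O2 2.8 mM in 50 mM KH2PO4, pH 7.4. Run with or without test compound at […], 37 °C for 90 min. Compared with compound-free reaction by Student's t-test.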

Assay [3] concerns Rattus norvegicus. Put plainly: Decrease in total cholesterol level in WR-1339-induced hyperlipidemic rat plasma at 400 mg/kg, po. Set-up: scale not given: the % may be the effect or the level left. In a few lines:
(§1)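 Male adult Charles Foster rats (200–225 g), six per group. Triton WR-1339 400 mg/kg b.w. ip; treatment suspended in water with 0.2% w/v gum acacia, given po at the same time; diet withdrawn. Vehicle controls were included. After 18 h, under thiopentone anaesthesia, retro-orbital blood was collected into EDTA. Plasma was diluted 1:3 in saline and assayed enzymatically on an autoanalyzer. Percent change vs triton-only group, Student's t-test.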

For assay [4], the system named is Rattus norvegicus. Briefly: Decrease in triglyceride level in WR-1339-induced hyperlipidemic rat plasma at 400 mg/kg, po. Set-up: scale not given: the % may be the effect or the level left. In a few lines:
as §1

Assay [5] has as its system Rattus norvegicus. Put plainly: Decrease in phospholipid level in WR-1339-induced hyperlipidemic rat plasma at 400 mg/kg, po. Set-up: scale not given: the % may be the effect or the level left. The essentials: as §1
Assay [6] relates to Rattus norvegicus. Put plainly: Decrease in total cholesterol level in WR-1339-induced hyperlipidemic rat plasma at 100 mg/kg, po. Set-up: scale not given: the % may be the effect or the level left. The essentials: as §1
Assay [7] deals with Rattus norvegicus. Put plainly: Decrease in triglyceride level in WR-1339-induced hyperlipidemic rat plasma at 100 mg/kg, po. Set-up: scale not given: the % may be the effect or the level left. In a few lines: as §1
The test system of assay [8] is Rattus norvegicus. Briefly: Decrease in phospholipid level in WR-1339-induced hyperlipidemic rat plasma at 100 mg/kg, po. More on the design: scale not given: the % may be the effect or the level left. In a few lines: as §1

The structures appear in SMILES notation.

Regarding `CC(=O)OC[C@H]1O[C@H](OCCO[C@@H]2C[C@H]3[C@@H]4CC=C5C[C@@H](O)CC[C@]5(C)[C@H]4CC[C@]3(C)[C@H]2C(C)=O)[C@@H](OC(C)=O)[C@@H](OC(C)=O)[C@@H]1OC(C)=O`, the Activity in assay [1] was 13.22 nmol/min; in assay [2], 35.05 nmol/h.

As for `CC(=O)C1=CC[C@H]2[C@@H]3CC=C4C[C@@H](OC(=O)c5ccc(Cl)cc5)CC[C@]4(C)[C@H]3CC[C@]12C`, the Activity in the assay with Rattus norvegicus [3] is -27%; in assay [1], 11.1 nmol/min; in assay [2], 27.16 nmol/h; with Rattus norvegicus [4], -25%; in the assay with Rattus norvegicus [5] it was -27%.

With `CC(=O)OCCO[C@@H]1C[C@H]2[C@@H]3CC=C4C[C@@H](OC(C)=O)CC[C@]4(C)[C@H]3CC[C@]2(C)[C@H]1[C@H](C)OC(C)=O`, the Activity with Rattus norvegicus [3] is -18%; in assay [1], 12.63 nmol/min; in assay [2], 33.9 nmol/h; in the assay with Rattus norvegicus [4], -13%; in the assay with Rattus norvegicus [5], -14%.

With `CC(=O)[C@H]1[C@H](OCCO)C[C@H]2[C@@H]3CC=C4C[C@@H](O)CC[C@]4(C)[C@H]3CC[C@@]21C`, the Activity was -13% in the assay with Rattus norvegicus [3]; 7.83 nmol/min in assay [1]; 36.12 nmol/h in assay [2]; -11% in the assay with Rattus norvegicus [4]; -8% in the assay with Rattus norvegicus [5].

Take `CC(=O)O[C@@H]1[C@@H](OC(C)=O)[C@H](C)O[C@@H](OCCO[C@@H]2C[C@H]3[C@@H]4CC=C5C[C@@H](O)CC[C@]5(C)[C@H]4CC[C@]3(C)[C@H]2C(C)=O)[C@@H]1OC(C)=O`: the Activity in assay [1] was 12.8 nmol/min; in assay [2], 39.02 nmol/h.

For the compound `C/C(=N\OCCCCCBr)C1=CC[C@H]2[C@@H]3CC=C4C[C@@H](O)CC[C@]4(C)[C@H]3CC[C@]12C`, the Activity in the assay with Rattus norvegicus [3] is -4%; in assay [1] it was 15.33 nmol/min; in assay [2], 38.52 nmol/h; in the assay with Rattus norvegicus [4], -5%; with Rattus norvegicus [5], -5%.

For `CC(=O)OCCO[C@@H]1C[C@H]2[C@@H]3CC=C4C[C@@H](OC(C)=O)CC[C@]4(C)[C@H]3CC[C@]2(C)[C@H]1C(C)=O`, the Activity in the assay with Rattus norvegicus [3] was -13%; in assay [1], 21.5 nmol/min; in assay [2], 41.5 nmol/h; in the assay on Rattus norvegicus [4], -16%; with Rattus norvegicus [5], -13%.

As to `Cc1ccc(C)c(OCCCC(C)(C)C(=O)O)c1` [GEMFIBROZIL], the results for the Activity in the assay on Rattus norvegicus [6], with Rattus norvegicus [7] and in the assay with Rattus norvegicus [8] were -37%, -32% and -36%, respectively.

Consider `CC(=O)C1=CC[C@H]2[C@@H]3CC=C4C[C@@H](OC(=O)c5ccccc5Cl)CC[C@]4(C)[C@H]3CC[C@]12C`, for which the Activity is -21% with Rattus norvegicus [3]; 14.33 nmol/min in assay [1]; 35.01 nmol/h in assay [2]; -14% in the assay with Rattus norvegicus [4]; -17% in the assay on Rattus norvegicus [5].

Regarding `C[C@H](O)[C@H]1[C@H](OCCO)C[C@H]2[C@@H]3CC=C4C[C@@H](O)CC[C@]4(C)[C@H]3CC[C@]12C`, the Activity with Rattus norvegicus [3] is -23%; in assay [1] it was 9.33 nmol/min; in assay [2], 31.09 nmol/h; in the assay on Rattus norvegicus [4], -26%; in the assay with Rattus norvegicus [5], -25%.
